According to ChEMBL document CHEMBL4304816, “A Novel Biphenyl-based Chemotype of Retinoid X Receptor Ligands Enables Subtype and Heterodimer Preferences” (ACS Med Chem Lett, 2019):
Calls of active or inactive are those of the source. The rule behind the calls is not given here.

Key:
Format in all cases: cell-based
[1] = molecular target: T1, Retinoic acid receptor RXR-gamma (Homo sapiens) (UniProt P48443); assay: Agonist activity at Gal4-LBD fused RXRgamma (unknown origin) expressed in HEK293T cells assessed as fold activation at 10 uM after 14 to 16 hrs by dual-Glo luciferase assay relative to untreated control
T1 sequence (whole entry): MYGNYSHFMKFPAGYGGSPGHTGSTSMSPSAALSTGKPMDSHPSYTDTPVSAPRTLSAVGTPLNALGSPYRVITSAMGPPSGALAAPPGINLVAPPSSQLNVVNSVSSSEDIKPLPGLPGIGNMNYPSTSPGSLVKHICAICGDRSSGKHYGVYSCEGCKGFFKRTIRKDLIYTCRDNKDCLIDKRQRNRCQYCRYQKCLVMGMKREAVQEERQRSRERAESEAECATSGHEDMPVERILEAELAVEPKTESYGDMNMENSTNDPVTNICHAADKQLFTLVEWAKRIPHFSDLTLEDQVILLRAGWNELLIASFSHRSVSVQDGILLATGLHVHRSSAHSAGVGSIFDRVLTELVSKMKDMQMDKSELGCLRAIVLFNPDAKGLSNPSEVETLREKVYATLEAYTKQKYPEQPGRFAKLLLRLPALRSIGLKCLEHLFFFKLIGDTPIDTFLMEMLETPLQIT
Outline: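 Gal4-hybrid RXRα/β/γ reporter gene assays in HEK293T cells. Fold activation is the maximal fold activation versus 0.1% DMSO.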

[2] = molecular target: T2, Retinoic acid receptor gamma (Homo sapiens) (UniProt P13631); assay: Agonist activity at Gal4-LBD fused RARgamma (unknown origin) expressed in HEK293T cells after at 10 uM 14 to 16 hrs by dual-Glo luciferase assay
T2 sequence (whole entry): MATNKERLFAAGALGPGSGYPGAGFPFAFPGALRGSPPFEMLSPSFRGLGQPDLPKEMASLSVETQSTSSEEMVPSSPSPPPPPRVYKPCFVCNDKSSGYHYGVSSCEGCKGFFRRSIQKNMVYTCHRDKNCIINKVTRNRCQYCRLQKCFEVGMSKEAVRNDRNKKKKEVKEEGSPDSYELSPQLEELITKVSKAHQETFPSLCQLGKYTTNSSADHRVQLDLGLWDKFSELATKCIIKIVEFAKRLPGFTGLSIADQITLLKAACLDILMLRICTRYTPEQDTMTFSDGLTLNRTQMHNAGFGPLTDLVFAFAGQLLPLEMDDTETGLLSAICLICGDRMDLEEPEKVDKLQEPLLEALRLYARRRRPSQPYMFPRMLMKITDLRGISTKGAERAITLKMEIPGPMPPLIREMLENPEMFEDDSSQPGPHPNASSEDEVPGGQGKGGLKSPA
Outline: (§1)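 Gal4-hybrid reporter gene selectivity panel of related nuclear receptors (PPARα/β/γ, RARα/β/γ) in HEK293T cells. Activity is read as mean fold activation versus 0.1% DMSO vehicle, n ≥ 2.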

[3] = molecular target: T3, Peroxisome proliferator-activated receptor alpha (Homo sapiens) (UniProt Q07869); assay: Agonist activity at Gal4-LBD fused PPARalpha (unknown origin) expressed in HEK293T cells at 10 uM after 14 to 16 hrs by dual-Glo luciferase assay; outline: as §1
T3 sequence (whole entry): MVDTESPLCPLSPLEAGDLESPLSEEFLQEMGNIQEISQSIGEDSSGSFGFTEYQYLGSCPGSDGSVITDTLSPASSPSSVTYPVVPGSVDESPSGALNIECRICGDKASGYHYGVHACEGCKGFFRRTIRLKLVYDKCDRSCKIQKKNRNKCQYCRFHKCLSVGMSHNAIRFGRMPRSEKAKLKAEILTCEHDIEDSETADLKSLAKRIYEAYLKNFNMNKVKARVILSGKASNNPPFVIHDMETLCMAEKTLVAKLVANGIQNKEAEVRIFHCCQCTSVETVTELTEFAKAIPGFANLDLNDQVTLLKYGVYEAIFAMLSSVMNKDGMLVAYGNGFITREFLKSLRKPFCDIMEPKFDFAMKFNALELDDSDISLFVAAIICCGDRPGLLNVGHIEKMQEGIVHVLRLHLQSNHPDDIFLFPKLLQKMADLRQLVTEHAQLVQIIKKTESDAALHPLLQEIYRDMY

[4] = molecular target: T4, Peroxisome proliferator-activated receptor gamma (Homo sapiens) (UniProt P37231); assay: Agonist activity at Gal4-LBD fused PPARgamma (unknown origin) expressed in HEK293T cells at 10 uM after 14 to 16 hrs by dual-Glo luciferase assay; outline: as §1
T4 sequence (whole entry): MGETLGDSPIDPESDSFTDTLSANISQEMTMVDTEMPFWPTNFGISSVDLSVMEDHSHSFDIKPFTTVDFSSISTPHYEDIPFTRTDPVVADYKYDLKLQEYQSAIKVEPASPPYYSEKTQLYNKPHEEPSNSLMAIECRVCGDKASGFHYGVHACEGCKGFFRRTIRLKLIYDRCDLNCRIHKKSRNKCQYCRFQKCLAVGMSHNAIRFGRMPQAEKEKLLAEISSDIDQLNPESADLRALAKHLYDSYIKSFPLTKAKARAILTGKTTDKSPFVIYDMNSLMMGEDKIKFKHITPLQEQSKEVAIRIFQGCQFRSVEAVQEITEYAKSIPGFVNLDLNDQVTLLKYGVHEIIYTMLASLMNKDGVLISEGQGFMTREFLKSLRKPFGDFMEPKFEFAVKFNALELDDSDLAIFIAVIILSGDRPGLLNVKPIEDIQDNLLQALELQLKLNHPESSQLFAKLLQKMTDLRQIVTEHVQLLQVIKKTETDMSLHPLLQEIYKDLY

[5] = Agonist activity at full-length human RXR/LXR expressed in HEK293T cells at 10 uM after 14 to 16 hrs by dual-glo luciferase reporter gene assay relative to untreated control; conditions: HEK-293T, read-out: Activity
Outline: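 RXR:LXR or RXR:PPARγ heterodimer reporter assay with test compound alone. Activation expressed relative to 0.1% DMSO vehicle. Three independent experiments, each in duplicate; mean reported.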

Homo sapiens [6] = species on record: Homo sapiens; assay: Agonist activity at full-length human PPARgamma/RXR expressed in HEK293T cells at 10 uM after 14 to 16 hrs by dual-glo luciferase reporter gene assay relative to untreated control
Outline: (§2)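 RXR:PPARγ heterodimer reporter assay in HEK293T cells with test compound alone. Mean relative activation is taken versus 0.1% DMSO, from three independent experiments each run in duplicate.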

Homo sapiens [7] = species on record: Homo sapiens; assay: Agonist activity at full-length human PPARgamma/RXR expressed in HEK293T cells at 20 uM after 14 to 16 hrs by dual-glo luciferase reporter gene assay relative to untreated control; outline: as §2
[8] = Agonist activity at full-length human RXR/LXR expressed in HEK293T cells at 20 uM after 14 to 16 hrs in presence of 1 uM T0901317 by dual-glo luciferase reporter gene assay relative to T0901317; conditions: HEK-293T, read-out: Activity
Outline: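 Synergy format: the test compound was co-applied with the partner-receptor reference agonist at 1 μM, either T0901317 (RXR:LXR) or rosiglitazone (RXR:PPARγ). Relative synergistic activation was derived from three independent experiments, each in duplicate; mean reported.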

SMILES | fold change (FC) [1] | Activity [2] | Activity [3] | Activity [4] | activity at 10 µM [5] [%] | Activity (Homo sapiens [6]) [%] | Activity (Homo sapiens [7]) [%] | activity at 20 µM [8] [%]
Cc1cc(-c2cc(C(C)(C)C)cc(C(C)(C)C)c2)ccc1C(=O)O | 1 | Active | Active | Active |  |  |  | 
Cc1cc(-c2cc(C(F)(F)F)cc(C(F)(F)F)c2)ccc1CC(=O)O |  | Active | Active | Active | 63 | 139 |  | 
Cc1cc(-c2ccc(C(=O)O)cc2)cc(C(C)(C)C)c1 |  |  |  |  |  |  | 91 | 70
